In ChEMBL document CHEMBL1811911, “Synthesis and antidepressant-like activity evaluation of sulphonamides and sulphonyl-hydrazones” (Bioorg Med Chem, 2011):
Active and inactive are the calls of the source. No cut-off for these calls is given here.

Key:
Mus musculus [1] = test: Toxicity in Swiss mouse assessed as number of squares crossed at 10 mg/kg, ip administered 30 mins proir test measured during last 4 mins of 6 mins incubation by forced-swimming test by locomotory test (reference value: 96.63 +/- 5.32); assay type: organism-based; design: dose 10 mg/kg, route intraperitoneal; conditions: in vivo
Mus musculus [2] = test: Antidepressant activity in Swiss mouse assessed as immobility duration at 10 mg/kg, ip administered 30 mins prior test measured during last 4 mins of 6 mins observation period by forced-swimming test (reference value: 166 +/- 12.23 to 218.54 +/- 8.11 Secs); assay type: functional; conditions: route intraperitoneal
Mus musculus [3] = test: Antidepressant activity in Swiss mouse assessed as reduction of immobility duration at 10 mg/kg, ip administered 30 mins prior test measured during last 4 mins of 6 mins observation period by forced-swimming test relative to control; assay type: functional; design: scale not given: the % may be the effect or the level left; conditions: route intraperitoneal
Mus musculus [4] = test: Antidepressant activity in Swiss mouse assessed as reduction of immobility duration at 10 mg/kg, ip administered 30 mins prior test measured during last 4 mins of 6 mins observation period by forced-swimming test (reference value: 0 %); assay type: functional; design: scale not given: the % may be the effect or the level left; conditions: route intraperitoneal
Mus musculus [5] = test: Antidepressant activity in Swiss mouse assessed as reduction of immobility duration at 3 mg/kg, ip administered 30 mins prior test measured during last 4 mins of 6 mins observation period by forced-swimming test relative to control; assay type: functional, organism-based; design: dose 3 mg/kg
Mus musculus [6] = test: Antidepressant activity in Swiss mouse assessed as reduction of immobility duration at 6 to 10 mg/kg, ip measured after 6 mins by tail suspension test relative to control; assay type: functional; design: scale not given: the % may be the effect or the level left; conditions: dose mg/kg 6-10; route intraperitoneal
Summary of the method: (§1)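 Tail suspension test (Steru method) in male adult Swiss mice (25–35 g), compound given ip acutely, vehicle 0.9% NaCl. Mice, isolated acoustically and visually, hung 50 cm above the floor by adhesive tape about 1 cm from tail tip; total immobility time recorded. Percent reduction = [(A−B)/A]×100, A control and B treated immobility.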

Mus musculus [7] = test: Toxicity in Swiss mouse assessed as number of rearing at 10 mg/kg, ip administered 30 mins prior test measured during last 4 mins of 6 mins observation period by forced-swimming test by locomotory test (reference value: 39.45 +/- 6.21); assay type: organism-based; design: dose 10 mg/kg, route intraperitoneal; conditions: in vivo
Mus musculus [8] = test: Antidepressant activity in Swiss mouse assessed as immobility duration at 30 mg/kg, ip administered 30 mins prior test measured during last 4 mins of 6 mins observation period by forced-swimming test (reference value: 166 +/- 12.23 to 218.54 +/- 8.11 Secs); assay type: functional; conditions: route intraperitoneal
Mus musculus [9] = test: Antidepressant activity in Swiss mouse assessed as reduction of immobility duration at 30 mg/kg, ip administered 30 mins prior test measured during last 4 mins of 6 mins observation period by forced-swimming test (reference value: 0 %); assay type: functional; design: scale not given: the % may be the effect or the level left; conditions: route intraperitoneal
Mus musculus [10] = test: Antidepressant activity in Swiss mouse assessed as reduction of immobility duration at 6 to 30 mg/kg, ip measured after 6 mins by tail suspension test relative to control; assay type: functional; design: scale not given: the % may be the effect or the level left; conditions: dose mg/kg 6-30; route intraperitoneal; summary of the method: as §1
Mus musculus [11] = test: Toxicity in Swiss mouse assessed as number of rearing at 30 mg/kg, ip administered 30 mins prior test measured during last 4 mins of 6 mins observation period by forced-swimming test by locomotory test (reference value: 39.45 +/- 6.21); assay type: organism-based; design: dose 30 mg/kg, route intraperitoneal; conditions: in vivo
Mus musculus [12] = test: Toxicity in Swiss mouse assessed as number of squares crossed at 30 mg/kg, ip administered 30 mins proir test measured during last 5 mins of 6 mins incubation by open-field test (reference value: 96.63 +/- 5.32); conditions: in vivo
Mus musculus [13] = test: Antidepressant activity in Swiss mouse assessed as reduction of immobility duration at 6 to 30 mg/kg, ip administered 30 mins prior test measured during last 4 mins of 6 mins observation period by forced-swimming test relative to control; assay type: functional; design: scale not given: the % may be the effect or the level left; conditions: dose mg/kg 6-30; route intraperitoneal
Mus musculus [14] = test: Antidepressant activity in Swiss mouse assessed as reduction of immobility duration at 10 to 60 mg/kg, ip administered 30 mins prior test measured during last 4 mins of 6 mins observation period by forced-swimming test relative to control; assay type: functional
Mus musculus [15] = test: Antidepressant activity in Swiss mouse assessed as immobility duration at 60 mg/kg, ip administered 30 mins prior test measured during last 4 mins of 6 mins observation period by forced-swimming test (reference value: 166 +/- 12.23 to 218.54 +/- 8.11 Secs); assay type: functional; conditions: route intraperitoneal
Mus musculus [16] = test: Antidepressant activity in Swiss mouse assessed as reduction of immobility duration at 30 to 60 mg/kg, ip measured after 6 mins by tail suspension test relative to control; assay type: functional; design: scale not given: the % may be the effect or the level left; conditions: dose mg/kg 30-60; route intraperitoneal; summary of the method: as §1
Mus musculus [17] = test: Antidepressant activity in Swiss mouse assessed as reduction of immobility duration at 30 to 60 mg/kg, ip administered 30 mins prior test measured during last 4 mins of 6 mins observation period by forced-swimming test relative to control; assay type: functional, organism-based
Mus musculus [18] = test: Toxicity in Swiss mouse assessed as number of squares crossed at 60 mg/kg, ip administered 30 mins proir test measured during last 5 mins of 6 mins incubation by open-field test (reference value: 96.63 +/- 5.32); conditions: in vivo
Mus musculus [19] = test: Antidepressant activity in Swiss mouse assessed as reduction of immobility duration at 60 mg/kg, ip administered 30 mins prior test measured during last 4 mins of 6 mins observation period by forced-swimming test (reference value: 0 %); assay type: functional; design: scale not given: the % may be the effect or the level left; conditions: route intraperitoneal
Mus musculus [20] = test: Toxicity in Swiss mouse assessed as number of rearing at 60 mg/kg, ip administered 30 mins prior test measured during last 4 mins of 6 mins observation period by forced-swimming test by locomotory test (reference value: 39.45 +/- 6.21); assay type: organism-based; design: dose 60 mg/kg, route intraperitoneal; conditions: in vivo
Mus musculus [21] = test: Antidepressant activity in Swiss mouse assessed as reduction of immobility duration at 60 mg/kg, ip administered 30 mins prior test measured during last 4 mins of 6 mins observation period by forced-swimming test relative to control; assay type: functional; design: scale not given: the % may be the effect or the level left
Mus musculus [22] = test: Antidepressant activity in Swiss mouse assessed as reduction of immobility duration at 10 mg/kg, ip measured after 6 mins by tail suspension test relative to control; assay type: functional; design: scale not given: the % may be the effect or the level left; conditions: route intraperitoneal; summary of the method: as §1
Mus musculus [23] = test: Antidepressant activity in Swiss mouse assessed as immobility duration at 20 mg/kg, ip administered 30 mins prior test measured during last 4 mins of 6 mins observation period by forced-swimming test (reference value: 166 +/- 12.23 to 218.54 +/- 8.11 Secs); assay type: functional; conditions: route intraperitoneal
Summary of the method: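 Male adult Swiss mice (25–35 g), group-housed under 12 h light (07:00–19:00) at 23 °C. Single ip dose, vehicle 0.9% NaCl, acute pre-treatment. Porsolt forced swim: individual cylinders (20 cm diameter) with 20 cm water at 24 °C, 6 min swim; immobility scored manually over last 4 min. %IM = (A−B)/A×100 versus vehicle group; N = 8–10 mice; ANOVA with Dunnett's test.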

Mus musculus [24] = test: Antidepressant activity in Swiss mouse assessed as reduction of immobility duration at 6 to 10 mg/kg, ip administered 30 mins prior test measured during last 4 mins of 6 mins observation period by forced-swimming test relative to control; assay type: functional, organism-based
Mus musculus [25] = test: Antidepressant activity in Swiss mouse assessed as reduction of immobility duration at 10 to 60 mg/kg, ip measured after 6 mins by tail suspension test relative to control; assay type: functional; design: scale not given: the % may be the effect or the level left; conditions: dose mg/kg 10-60; route intraperitoneal; summary of the method: as §1

O=C1c2cccc3cccc(c23)C(=O)N1Cc1ccc(S(=O)(=O)N2CCCC2)cc1
Activity (Mus musculus [1]): 108.45
Time (Mus musculus [2]): 67.37 s
Activity (Mus musculus [3]): 52.26%
Activity (Mus musculus [4]): 64.25%
Activity (Mus musculus [5]): inactive
Activity (Mus musculus [6]): 45.57%
Activity (Mus musculus [7]): 37.45

COc1cc(/C=N/NS(=O)(=O)c2ccc(CN3C(=O)c4ccccc4C3=O)cc2)ccc1O
Time (Mus musculus [8]): 55.37 s
Activity (Mus musculus [9]): 66.64%
Activity (Mus musculus [10]): 69.21%
Activity (Mus musculus [11]): 45.37
Activity (Mus musculus [12]): 106.45
Activity (Mus musculus [13]): 63.9%

CC12C=CC(O1)C1C(=O)N(c3ccc(S(=O)(=O)N/N=C/c4ccc(Cl)c(Cl)c4)cc3)C(=O)C12 (centres undefined)
Activity (Mus musculus [14]): inactive

O=C1C2C3C=CC(O3)C2C(=O)N1c1ccc(S(=O)(=O)N2CCCC2)cc1 (centres undefined)
Time (Mus musculus [15]): 92.95 s
Activity (Mus musculus [16]): 58.85%
Activity (Mus musculus [17]): Active
Activity (Mus musculus [18]): 86.74
Activity (Mus musculus [19]): 54.8%
Activity (Mus musculus [20]): 42.95
Activity (Mus musculus [21]; route intraperitoneal): 28.8%

O=C1c2cccc3c(Cl)ccc(c23)C(=O)N1CCc1ccc(S(=O)(=O)N2CCCC2)cc1
Activity (Mus musculus [1]): 86.74
Time (Mus musculus [2]): 82 s
Activity (Mus musculus [4]): 56.49%
Activity (Mus musculus [5]): inactive
Activity (Mus musculus [7]): 42
Activity (Mus musculus [21]): inactive
Activity (Mus musculus [14]): inactive

CC12C=CC(O1)C1C(=O)N(c3ccc(S(=O)(=O)N4CCCC4)cc3)C(=O)C12 (centres undefined)
Activity (Mus musculus [1]): 96
Time (Mus musculus [2]): 133 s
Activity (Mus musculus [3]): 85%
Activity (Mus musculus [4]): 33.33%
Activity (Mus musculus [22]): 31.17%
Activity (Mus musculus [7]): 33

CNCCC(Oc1ccc(C(F)(F)F)cc1)c1ccccc1 (centres undefined) [FLUOXETINE]
Time (Mus musculus [23]): 33.18 s

COc1cc(/C=N/NS(=O)(=O)c2ccc(CN3C(=O)c4cccc5cccc(c45)C3=O)cc2)ccc1O
Activity (Mus musculus [1]): 96.1
Time (Mus musculus [2]): 70.75 s
Activity (Mus musculus [3]): 60.3%
Activity (Mus musculus [4]): 60.3%
Activity (Mus musculus [22]): 74.65%
Activity (Mus musculus [7]): 40.75

COc1ccc(/C=N/NS(=O)(=O)c2ccc(N3C(=O)C4C5C=CC(C)(O5)C4C3=O)cc2)cc1 (centres undefined)
Activity (Mus musculus [1]): 92.54
Time (Mus musculus [2]): 90.37 s
Activity (Mus musculus [24]): Active
Activity (Mus musculus [3]): 58.53%
Activity (Mus musculus [4]): 58.64%
Activity (Mus musculus [6]): 41.64%
Activity (Mus musculus [7]): 40.37

O=C1c2ccccc2C(=O)N1Cc1ccc(S(=O)(=O)N/N=C/c2ccc([N+](=O)[O-])cc2)cc1
Time (Mus musculus [15]): 52.25 s
Activity (Mus musculus [18]): 92.54
Activity (Mus musculus [19]): 68.52%
Activity (Mus musculus [20]): 42.65
Activity (Mus musculus [25]): 64.88%
Activity (Mus musculus [14]; dose mg/kg 10-60, route intraperitoneal): 68.64%

O=C1C2C3C=CC(O3)C2C(=O)N1c1ccc(S(=O)(=O)N/N=C/c2ccc(O)cc2)cc1 (centres undefined)
Activity (Mus musculus [14]): inactive

CN(C)CCCN1c2ccccc2CCc2ccccc21 [IMIPRAMINE]
Time (Mus musculus [2]): 49.85 s
Activity (Mus musculus [4]): 57.3%

CC12C=CC(O1)C1C(=O)N(c3ccc(S(=O)(=O)N4CCOCC4)cc3)C(=O)C12 (centres undefined)
Activity (Mus musculus [1]): 101.12
Time (Mus musculus [2]): 131 s
Activity (Mus musculus [24]): Active
Activity (Mus musculus [3]): 28.8%
Activity (Mus musculus [4]): 36.3%
Activity (Mus musculus [6]): 23.69%
Activity (Mus musculus [7]): 38

O=C1C2C3C=CC(O3)C2C(=O)N1c1ccc(S(=O)(=O)N/N=C/c2ccc([N+](=O)[O-])cc2)cc1 (centres undefined)
Activity (Mus musculus [1]): 98.14
Time (Mus musculus [2]): 178.37 s
Activity (Mus musculus [24]): Active
Activity (Mus musculus [3]): 65.44%
Activity (Mus musculus [4]): 18.38%
Activity (Mus musculus [6]): 57.5%
Activity (Mus musculus [7]): 38.37

Cc1ccc(/C=N/NS(=O)(=O)c2ccc(N3C(=O)C4C5C=CC(C)(O5)C4C3=O)cc2)cc1 (centres undefined)
Activity (Mus musculus [1]): 92.74
Time (Mus musculus [2]): 83 s
Activity (Mus musculus [24]): Active
Activity (Mus musculus [3]): 62.83%
Activity (Mus musculus [6]): 55.05%
Activity (Mus musculus [7]): 43

O=C1c2cccc3cccc(c23)C(=O)N1Cc1ccc(S(=O)(=O)N2CCOCC2)cc1
Activity (Mus musculus [1]): 98.85
Time (Mus musculus [2]): 66 s
Activity (Mus musculus [3]): 60.3%
Activity (Mus musculus [4]): 64.89%
Activity (Mus musculus [5]): inactive
Activity (Mus musculus [6]): 57.14%
Activity (Mus musculus [7]): 36.67

CC12C=CC(O1)C1C(=O)N(c3ccc(S(=O)(=O)N/N=C/c4ccc(Cl)cc4)cc3)C(=O)C12 (centres undefined)
Time (Mus musculus [15]): 61 s
Activity (Mus musculus [18]): 98.45
Activity (Mus musculus [19]): 72.02%
Activity (Mus musculus [20]): 41
Activity (Mus musculus [25]): 62.87%
Activity (Mus musculus [21]; route intraperitoneal): 62.83%
Activity (Mus musculus [14]): Active

O=C1c2cccc3c(Cl)ccc(c23)C(=O)N1Cc1ccc(S(=O)(=O)N2CCOCC2)cc1
Activity (Mus musculus [3]): 52.63%
Activity (Mus musculus [5]): inactive
Activity (Mus musculus [6]): 30.61%
